# Experimental data gathered from unrelated publications.
# Each line is one published result; the experiments were not run side by side.
# Cell line: MCF7
# Observed: cell growth or viability
Structure (SMILES),method,time,IC50
CO[C@]1([C@@H]2CSC(=O)N2C(=O)c2ccccc2)C[C@H]2C[C@@H](CC[C@H](C)/C=C\C=C\CC/C(C)=C\C(=O)O2)O1,MTT,72 h,0.55 µM
COc1c2c(cc3c1OCO3)[C@]13C=C[C@H](OC)C[C@@H]1[N@](C2)C[C@H]3OC(=O)c1ccco1,WST-1,,> 10 µM
N[C@@H](Cc1ccc(N(CCCl)CCCl)cc1)C(=O)O,CCK-8,48 h,> 50 µM
CO[C@]1([C@@H]2CSC(=O)N2C)C[C@H]2C[C@@H](CC[C@H](C)/C=C\C=C\CC/C(C)=C\C(=O)O2)O1,MTT,72 h,13.1 µM
N.N.O=C([O-])C1(C(=O)[O-])CCC1.[Pt+2],MTT,96 h,> 100 µM
CCC1(c2ccc(N)cc2)CCC(=O)NC1=O (centres unmarked),CCK-8,48 h,> 50 µM
COC(C(=O)N1C(=O)SCC1C1(OC)CC2CC(CCC(C)C=CC=CCCC(C)=CC(=O)O2)O1)c1ccccc1 (centres unmarked),MTT,72 h,15.4 µM
N.N.[Cl][Pt][Cl],SRB,48 h,9.6 µM
O=c1ccc2ccc3occc3c2o1,WST-1,48 h,7 µM
C/C1=C/C(=O)O[C@@H]2C[C@@H](CC[C@H](C)/C=C\C=C\CC1)O[C@@](OC(=O)c1ccccc1)([C@@H]1CSC(=O)N1)C2,MTT,72 h,0.52 µM
c1ccc2c(c1)CCc1c-2[nH]c2ccccc12,MTT,72 h,> 75 µM
O=C(Oc1ccc(Br)cc1)[c-]1cccc1.[Fe+2].c1cc[cH-]c1,MTT,72 h,9.2 µM
CCN1C(=O)SC[C@H]1[C@@]1(O)C[C@H]2C[C@@H](CC[C@H](C)/C=C\C=C\CC/C(C)=C\C(=O)O2)O1,MTT,72 h,0.95 µM
C[C@@H]1O[C@@H](O[C@H]2C[C@@H](O)[C@]3(CO)[C@H]4[C@H](O)C[C@]5(C)[C@@H](C6=CC(=O)OC6)CC[C@]5(O)[C@@H]4CC[C@]3(O)C2)[C@H](O)[C@H](O)[C@H]1O,resazurin,72 h,0.053 µM
N.N.[Cl][Pt][Cl],MTT,,10 µM
COc1c2c(cc3c1OCO3)[C@]13C=C[C@H](OC)C[C@@H]1[N@](C2)C[C@H]3OC(=O)c1ccc2ccccc2c1,WST-1,,> 10 µM
O=C(Oc1ccc(-n2cccc2)cc1)[c-]1cccc1.[Fe+2].c1cc[cH-]c1,MTT,72 h,1.4 µM
N.N.[Cl][Pt][Cl],MTT,48 h,15.6 µM
CO[C@]1([C@@H]2CSC(=O)N2CCCO)C[C@H]2C[C@@H](CC[C@H](C)/C=C\C=C\CC/C(C)=C\C(=O)O2)O1,MTT,72 h,19.2 µM
[Cl-].[Cl-].[Co+2],MTT,48 h,> 150 µM
